Active and inactive are the calls of the source.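 The calls were made as follows, unless noted: active = viability at or below 30% in both replicate assays; inconclusive = viability at or below 30% in just one of the two assays; inactive = the rest.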

The first assay in a line: HUVEC growth inhibition – cell-based, human, primary screen (AID 575).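 Also: 100% = median of untreated cell wells with 0.1% DMSO on each plate.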 Particulars: HUVEC proliferation, CellTiter-Glo luminescence, 72 h; at 10 µM; active compounds read low. The gist of the method: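 Test system – primary HUVEC, no more than 12 passages · Dosing – one dose, 10 µM final, 0.1% DMSO · Times – 72 h treatment at 37 °C · Measured by – ATP-based CellTiter-Glo luminescent read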
A general note: In ATP-based viability assays light output follows the ATP content of the culture.
`CCOC(=O)c1cccc(NC(=O)CSc2nc3ccccc3c(=O)n2CC)c1`: the viability is 65% (inactive).

As to `Cc1cc(C)n(-c2nc3nonc3nc2-n2nc(C)cc2C)n1`, the viability was 83.3% (inactive).

Consider `COc1ccc(C)cc1S(=O)(=O)N(CC(=O)O)c1ccccc1`, for which the viability was 106% (inactive).

As for `COc1cc(OC)cc(C(=O)N2CCN(C(=O)c3ccc(OC)c(OC)c3)CC2)c1`, the viability is 86.1% (inactive).

As for `Cc1cccc(-c2nc(CN3CCCC(C(=O)NC4CCCC4)C3)c(C)o2)c1` (stereo not given), the viability is 72.3% (inactive).

Turning to `CCOc1ccccc1OCC(=O)Nc1nnc(COC)s1`, the viability was 99.5% (inactive).

`CC(=O)OCC1OC(c2ccccc2)C(OC(C)=O)C(OC(C)=O)C1OC(C)=O` (stereo not given): the viability is 108% (inactive).

Take `COc1ccc(-c2nnc(SCC(=O)Nc3ccc(Cl)cc3)n2C)cc1`: the viability was 92.8% (inactive).

With `Cc1sc2c(c1C)CN(C1CC(C)(C)NC(C)(C)C1)CN2C(=O)c1ccco1`, the viability is 75.7% (inactive).

Consider `C=C(c1cccc2ccccc12)P(=O)(O)O`, for which the viability is 104% (inactive).

In the case of `CS(=O)(=O)C1=C(O)C(=O)N(c2ccccc2)C1c1ccccc1` (stereo not given), the viability was 104% (inactive).

As for `CCCN1CCN(CCCNC(=O)C2CCCN(c3nc4ccc(OCC)cc4s3)C2)CC1` (stereo not given), the viability is 74.8% (inactive).

For `CC(=O)Nc1ccc(Cl)cc1C(=O)O`, the viability is 85.8% (inactive).

With `Cc1nc2ccccc2c2c1C(=O)N(CCC1=CCCCC1)C2=O`, the viability was 103% (inactive).

Regarding `COc1ccc(-c2noc(-c3ccccc3C(=O)NCc3ccco3)n2)cc1`, the viability is 107% (inactive).

As for `COc1cccc(OC)c1C(=O)Nc1ccc(CN2CCCCC2)cc1`, the viability was 102% (inactive).

Take `CCOC(=O)C1=C(C)N=C2SCCC(=O)N2C1c1cc(Br)ccc1OC` (stereo not given): the viability was 107% (inactive).

As for `Cc1ccc2cc3cc(C(=O)N4CC(C)CC(C)C4)oc3nc2c1` (stereo not given), the viability is 69.3% (inactive).

For `COC(=O)C1=C(C)OC(N)=C(C#N)C1c1c(C)nn(-c2ccccc2)c1Cl` (stereo not given), the viability is 70.7% (inactive).

`COCC(=O)N(Cc1cc2cc(OC)ccc2[nH]c1=O)c1ccccc1`: the viability is 90.3% (inactive).

For the compound `O=C(COc1ccccc1)N1CCN(C(=O)c2cccc(F)c2)CC1`, the viability is 102% (inactive).

As for `O=C(CCCCC(=O)NCc1cccs1)NCc1cccs1`, the viability was 99.7% (inactive).

Regarding `Cc1ccc(Cn2c(C(=O)NCCCN3CCOCC3)cc3sccc32)cc1`, the viability was 63.6% (inactive).

For `CCC(=O)N1CCNC(=O)C1CC(=O)Nc1ccc(C)c(Cl)c1` (stereo not given), the viability was 94.2% (inactive).

As to `O=C1CSC(c2cn(-c3ccccc3)nc2-c2ccccc2)N1Cc1ccco1` (stereo not given), the viability is 63.1% (inactive).

As for `COc1ccc(-c2cc(C(=O)Nc3ccc(C)cc3)no2)cc1`, the viability is 109% (inactive).

For `CCn1nnc(NC(=O)c2cc3ccccc3o2)n1`, the viability was 97.2% (inactive).

For `O=C(NCC(=O)N(c1cnc2ccccc2c1)C(C(=O)NC1CCCC1)c1ccncc1)c1ccco1` (stereo not given), the viability was 94.5% (inactive).

`CCOC(=O)Nc1ccc(OC)cc1S(=O)(=O)N1CCCCC1`: the viability is 112% (inactive).

For the compound `CCN(CC)CCN1C(=O)C(=O)/C(=C(/O)c2c(C)[nH]c(C(=O)OC)c2C)C1c1ccccc1OC` (stereo not given), the viability is 84.6% (inactive).

As for `Cc1cc(Nc2ccccc2)n(CCC#N)n1`, the viability is 105% (inactive).

With `Cc1cc(C)n(-c2nc3c(c(=O)n(Cc4ccc(Cl)c(Cl)c4)c(=O)n3C)n2C)n1`, the viability was 93% (inactive).

In the case of `CCN(Cc1cc2cc(OC)ccc2[nH]c1=O)C(=O)Cc1ccc(OC)cc1`, the viability is 96.5% (inactive).

On to `COc1cccc(CNC(=O)C2CCN(C(=O)N(C)C)CC2)c1`, for which the viability was 90% (inactive).

For the compound `CCSc1cc(C2C(C(=O)OC)=C(C)NC3=C2C(=O)CCC3)c(C)o1` (stereo not given), the viability is 109% (inactive).

`Cc1ccc2nc(NC(=O)C3CCCN(S(=O)(=O)c4cnc[nH]4)C3)sc2c1` (stereo not given): the viability is 98% (inactive).

`C=CCn1c(SCc2ccc(C#N)cc2)nnc1-c1cccc(Cl)c1`: the viability was 102% (inactive).

In the case of `C=CCn1c(SCC(=O)Nc2ccccc2OC)nnc1-c1ccco1`, the viability is 95.2% (inactive).

With `COCCNC(=O)C(c1ccc(O)cc1)N(Cc1ccco1)C(=O)CCC(=O)Nc1nccs1` (stereo not given), the viability is 104% (inactive).

`Cc1cc(C)c(OCC(=O)Nc2ccc3c(c2)OCO3)cc1C`: the viability was 92% (inactive).

The next assay is described as follows: H69AR cell proliferation blockers – human, duplicate replicates, primary screen (AID 580;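 active = viability at or under a set limit in both replicates, limit being median viability minus 3 SD, cut at about 48% in these data, passing the limit was not always enough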;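 also: 100% = mean luminescence of untreated wells and 0% = no signal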). Particulars: H69AR lung tumor cells viability, ATP luminescence, 72 h; at 10 µM; active compounds read low.
`CCOC(=O)c1cccc(NC(=O)CSc2nc3ccccc3c(=O)n2CC)c1`: the viability was 71.1% (inactive).

As to `Cc1cc(C)n(-c2nc3nonc3nc2-n2nc(C)cc2C)n1`, the viability is 105% (inactive).

On to `COc1ccc(C)cc1S(=O)(=O)N(CC(=O)O)c1ccccc1`, for which the viability is 86.1% (inactive).

`COc1cc(OC)cc(C(=O)N2CCN(C(=O)c3ccc(OC)c(OC)c3)CC2)c1`: the viability is 92.4% (inactive).

In the case of `Cc1cccc(-c2nc(CN3CCCC(C(=O)NC4CCCC4)C3)c(C)o2)c1` (stereo not given), the viability is 84.2% (inactive).

For `CCOc1ccccc1OCC(=O)Nc1nnc(COC)s1`, the viability was 91.8% (inactive).

As to `CC(=O)OCC1OC(c2ccccc2)C(OC(C)=O)C(OC(C)=O)C1OC(C)=O` (stereo not given), the viability is 98.8% (inactive).

On to `COc1ccc(-c2nnc(SCC(=O)Nc3ccc(Cl)cc3)n2C)cc1`, for which the viability is 90.2% (inactive).

In the case of `Cc1sc2c(c1C)CN(C1CC(C)(C)NC(C)(C)C1)CN2C(=O)c1ccco1`, the viability is 83.7% (inactive).

For the compound `C=C(c1cccc2ccccc12)P(=O)(O)O`, the viability was 92.9% (inactive).

`CS(=O)(=O)C1=C(O)C(=O)N(c2ccccc2)C1c1ccccc1` (stereo not given): the viability was 105% (inactive).

As to `CCCN1CCN(CCCNC(=O)C2CCCN(c3nc4ccc(OCC)cc4s3)C2)CC1` (stereo not given), the viability is 87.3% (inactive).

Turning to `CC(=O)Nc1ccc(Cl)cc1C(=O)O`, the viability is 106% (inactive).

As for `Cc1nc2ccccc2c2c1C(=O)N(CCC1=CCCCC1)C2=O`, the viability is 88.4% (inactive).

In the case of `COc1ccc(-c2noc(-c3ccccc3C(=O)NCc3ccco3)n2)cc1`, the viability is 82.8% (inactive).

Regarding `COc1cccc(OC)c1C(=O)Nc1ccc(CN2CCCCC2)cc1`, the viability is 89.4% (inactive).

Consider `CCOC(=O)C1=C(C)N=C2SCCC(=O)N2C1c1cc(Br)ccc1OC` (stereo not given), for which the viability was 92% (inactive).

For `Cc1ccc2cc3cc(C(=O)N4CC(C)CC(C)C4)oc3nc2c1` (stereo not given), the viability is 89.2% (inactive).

As to `COC(=O)C1=C(C)OC(N)=C(C#N)C1c1c(C)nn(-c2ccccc2)c1Cl` (stereo not given), the viability is 79.7% (inactive).

Take `COCC(=O)N(Cc1cc2cc(OC)ccc2[nH]c1=O)c1ccccc1`: the viability was 90.4% (inactive).

As for `O=C(COc1ccccc1)N1CCN(C(=O)c2cccc(F)c2)CC1`, the viability is 101% (inactive).

Turning to `O=C(CCCCC(=O)NCc1cccs1)NCc1cccs1`, the viability is 97.8% (inactive).

For the compound `Cc1ccc(Cn2c(C(=O)NCCCN3CCOCC3)cc3sccc32)cc1`, the viability was 77.6% (inactive).

As for `CCC(=O)N1CCNC(=O)C1CC(=O)Nc1ccc(C)c(Cl)c1` (stereo not given), the viability is 95.8% (inactive).

On to `O=C1CSC(c2cn(-c3ccccc3)nc2-c2ccccc2)N1Cc1ccco1` (stereo not given), for which the viability was 88.3% (inactive).

Regarding `COc1ccc(-c2cc(C(=O)Nc3ccc(C)cc3)no2)cc1`, the viability was 99.1% (inactive).

Take `CCn1nnc(NC(=O)c2cc3ccccc3o2)n1`: the viability is 101% (inactive).

Regarding `O=C(NCC(=O)N(c1cnc2ccccc2c1)C(C(=O)NC1CCCC1)c1ccncc1)c1ccco1` (stereo not given), the viability is 90.1% (inactive).

With `CCOC(=O)Nc1ccc(OC)cc1S(=O)(=O)N1CCCCC1`, the viability was 99% (inactive).

As to `CCN(CC)CCN1C(=O)C(=O)/C(=C(/O)c2c(C)[nH]c(C(=O)OC)c2C)C1c1ccccc1OC` (stereo not given), the viability is 68.3% (inactive).

For the compound `Cc1cc(Nc2ccccc2)n(CCC#N)n1`, the viability was 102% (inactive).

Regarding `Cc1cc(C)n(-c2nc3c(c(=O)n(Cc4ccc(Cl)c(Cl)c4)c(=O)n3C)n2C)n1`, the viability is 95.6% (inactive).

For the compound `CCN(Cc1cc2cc(OC)ccc2[nH]c1=O)C(=O)Cc1ccc(OC)cc1`, the viability was 88.2% (inactive).

In the case of `COc1cccc(CNC(=O)C2CCN(C(=O)N(C)C)CC2)c1`, the viability was 92.2% (inactive).

For the compound `CCSc1cc(C2C(C(=O)OC)=C(C)NC3=C2C(=O)CCC3)c(C)o1` (stereo not given), the viability was 84.5% (inactive).

In the case of `Cc1ccc2nc(NC(=O)C3CCCN(S(=O)(=O)c4cnc[nH]4)C3)sc2c1` (stereo not given), the viability was 81.9% (inactive).

For `C=CCn1c(SCc2ccc(C#N)cc2)nnc1-c1cccc(Cl)c1`, the viability is 80.2% (inactive).

For the compound `C=CCn1c(SCC(=O)Nc2ccccc2OC)nnc1-c1ccco1`, the viability was 67.7% (inactive).

Consider `COCCNC(=O)C(c1ccc(O)cc1)N(Cc1ccco1)C(=O)CCC(=O)Nc1nccs1` (stereo not given), for which the viability is 99.5% (inactive).

For the compound `Cc1cc(C)c(OCC(=O)Nc2ccc3c(c2)OCO3)cc1C`, the viability was 84.5% (inactive).

For orientation: viability means a read-out of living cells in per cent, often relative to untreated cells.
